Each structure is given as a SMILES string. Where a name gives a salt, the structure may show the parent alone.

This passage reports IC50 results from ChEMBL document CHEMBL1158125, “seco-Cycloartane triterpenes from Gardenia aubryi” (J Nat Prod, 2006).

Common to all, as to format: functional, cell-based
The subject of one experiment is MDA-MB-231. The experiment is described as follows: Cytotoxicity against human MDA-MB-231 cells after 48 hrs by MTT assay. As to conditions: MDA-MB-231, 48 h. Put shortly: (§1)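 Cells grown in DMEM with penicillin (100 U/mL), streptomycin (100 μg/mL) and 10% FBS at 37 °C, 5% CO2, and seeded at 5000 cells/well. After 24 h, compounds were added diluted in DMSO and left for 48 h. Medium was then replaced with MTT (1 mg/mL final, serum-free phenol-red-free RPMI) for 4 h. Formazan was dissolved in isopropanol and read at 550 nm (reference 690 nm). IC50 reported.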

The next experiment concerns PC-3. The experiment is described as follows: Cytotoxicity against human PC-3 cells after 48 hrs by MTT assay. As to conditions: PC-3, 48 h. In outline: as §1
On the technique in general: Tetrazolium assays rely on reduction of a dye to a coloured formazan, in cell work by metabolically active cells.

In a further experiment the test system is HeLa. In words: Cytotoxicity against human HeLa cells after 48 hrs by MTT assay. Put shortly: as §1
In another experiment the test system is MCF7. The experiment is described as follows: Cytotoxicity against human MCF7 cells after 48 hrs by MTT assay. As to conditions: MCF7, 48 h. Put shortly:
as §1

`COc1cccc2c1C(=O)c1c(O)c3c(c(O)c1C2=O)C[C@@](O)(C(C)=O)C[C@@H]3O[C@H]1C[C@H](N)[C@H](O)[C@H](C)O1` [DAUNORUBICIN HYDROCHLORIDE]: the IC50 (commonly the concentration that inhibits the measured activity by half) amounted to 0.25 µM in the experiment on MDA-MB-231, 0.44 µM with PC-3, 0.32 µM in the experiment on HeLa and 0.22 µM in the experiment on MCF7.
Taken in the same sequence, the figures for `C=C(CO)[C@@H]1CC[C@H]2[C@]3(CC[C@]4(C)[C@@H]([C@H](C)CCC=C(C)C)CC[C@@]24C)C[C@]13CCC(=O)O` [SECAUBRYENOL] were greater than 100 µM, greater than 100 µM, greater than 100 µM and greater than 100 µM.
For `C=C1C(=O)O[C@@H]2C[C@@H]3[C@]4(CC[C@]5(C)[C@@H]([C@H](C)CC(=O)C=C(C)C)CC[C@@]35C)C[C@]4(CCC(=O)OC)[C@H]12` [SECAUBRYOLIDE] the same measures were 21 µM, 35 µM, 40 µM and 52 µM.
On to `C=C(CO)[C@@H]1CC[C@H]2[C@]3(CC[C@]4(C)[C@@H]([C@H](C)CC[C@@H](O)C(C)(C)O)CC[C@@]24C)C[C@]13CCC(=O)O` [SECAUBRYTRIOL], for which the concentration for half-maximal inhibition (IC50) in the experiment with MDA-MB-231, with PC-3, in the experiment with HeLa and in the experiment on MCF7 was greater than 100 µM each time.
